High-throughput results (PubChem)
A selection: hits, their analogues and other compounds. The true share with any hit is near 2.6%.
rCAG RNA binder – binders of r(CAG) RNA repeats, primary screen, biochemical, fluorescence; inhibition, % at 3 µM; AID 651821, 2012; r(CAG) RNA repeat, TO-PRO-1 dye displacement fluorescence; actives 1.3% (n = 370,000);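 active = inhibition above the plate cutoff, the mean of all test compounds on that plate plus 3 SD, cut at about 35% in these data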;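 note: 0% = DMSO alone and 100% = 100 µM mitoxantrone as full dye displacement; higher means more dye released from RNA so lower well fluorescence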
NadD block – inhibitors of S. aureus NadD, primary screen, biochemical, colorimetric, uHTS; purified NadD enzyme, colorimetric absorbance read-out; inhibition, % at 20 µM; AID 602399, 2012; actives 0.78% (n = 360,000); in the data active = inhibition above about 26%
ABHD5 PLIN5 PPI – ABHD5-PLIN5 interaction inhibitors, primary screen, cell lysate, split luciferase complementation, luminescence | Perilipin-5 (Homo sapiens) + 1-acylglycerol-3-phosphate O-acyltransferase ABHD5 (Homo … | Split G. princeps luciferase complementation, 4 h | inhibition, % at 4 µM | actives 0.78% (n = 360,000) | AID 602281, 2012;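 active = inhibition above the mean inhibition across every tested compound plus 3 SD, cut at about 22% in these data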;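 note: 0% = DMSO only wells and the 100% control is not disclosed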
Target sequence (Q00G26 whole entry, looked up): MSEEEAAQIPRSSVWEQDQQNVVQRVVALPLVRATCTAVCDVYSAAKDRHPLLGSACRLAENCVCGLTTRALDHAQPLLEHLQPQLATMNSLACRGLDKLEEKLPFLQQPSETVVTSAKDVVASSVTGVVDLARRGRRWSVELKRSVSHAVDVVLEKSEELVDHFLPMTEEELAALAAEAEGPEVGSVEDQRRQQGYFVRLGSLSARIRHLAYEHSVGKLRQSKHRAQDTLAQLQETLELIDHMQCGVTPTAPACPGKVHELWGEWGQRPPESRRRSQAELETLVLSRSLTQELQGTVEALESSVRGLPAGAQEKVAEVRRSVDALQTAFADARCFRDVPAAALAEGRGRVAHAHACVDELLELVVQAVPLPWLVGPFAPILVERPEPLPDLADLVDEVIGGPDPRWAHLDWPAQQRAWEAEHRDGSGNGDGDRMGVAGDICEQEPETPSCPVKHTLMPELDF
Target sequence (Q8WTS1 whole entry, looked up): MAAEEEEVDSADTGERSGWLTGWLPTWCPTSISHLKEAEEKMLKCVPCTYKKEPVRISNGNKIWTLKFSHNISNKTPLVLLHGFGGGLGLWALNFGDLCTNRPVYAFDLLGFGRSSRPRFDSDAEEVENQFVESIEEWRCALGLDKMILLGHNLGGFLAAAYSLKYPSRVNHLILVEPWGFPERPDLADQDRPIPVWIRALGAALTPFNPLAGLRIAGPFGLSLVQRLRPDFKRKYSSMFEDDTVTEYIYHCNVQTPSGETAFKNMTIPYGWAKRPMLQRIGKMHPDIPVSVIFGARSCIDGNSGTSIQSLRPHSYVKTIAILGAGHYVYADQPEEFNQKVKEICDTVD
HCV core dimer – inhibitors of HCV core protein dimerization, primary screen, biochemical, TR-FRET, high-throughput; TR-FRET GST/Flag-core106 dimerization, 1536-well; actives 0.33% (n = 300,000); AID 1899, 2009; inhibition, % at 5 µM;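 active = inhibition above the mean of all tested compounds plus 3 SD, set per screening campaign, cut at about 45% in these data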
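Assay system: GST-tagged and Flag-tagged HCV core protein residues 1-106 / Times: compound-protein-antibody incubation 4 h at 22.5 °C / Signal: time-resolved FRET, ex 340 nm, em 617 and 671 nm / Evaluation: % inhibition based on acceptor/donor emission ratio / Benchmarks: wells lacking GST-core106 and wells with excess unlabelled core106 / Repeats: singlicate, one well per compound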
* = called active by the depositor; . = no result shown; ! = not confirmed by another sample.

SMILES	rCAG RNA binder	NadD block	ABHD5 PLIN5 PPI	HCV core dimer
CCOC(=O)c1nn(-c2ccccc2C)c2nc(-c3ccc(Cl)cc3)c(C#N)c(=O)n12	1.8	9.3	2.1	56.1*
Nc1ccc(Oc2ccc3nc(-c4ccccc4)c(-c4ccc([N+](=O)[O-])cc4)nc3c2)cc1	6.1	32.0*	-2.7	27.2
Cc1ccc(NC(=O)/C(=C\c2ccc([N+](=O)[O-])cc2)NC(=O)c2ccccc2)cc1	8.4	1.2	-2.4	4.5
CCC1=NN2C(=N)/C(=C/c3c(C)nn(-c4ccccc4)c3Cl)C(=O)N=C2S1	15.9	5.5	-0.1	-8.2
NS(=O)(=O)c1ccc(CCN2C(=O)/C(=C\c3ccc(Cl)cc3)SC2=S)cc1	3.9	32.6*	4.2	9.3
CCCCn1c(NC(=O)c2ccco2)c(S(=O)(=O)c2ccc(C)cc2)c2nc3ccccc3nc21	59.3*	24.0	-1.1	.
CC(C)C(C(=O)O)N1C(=O)/C(=C/C=C/c2ccco2)SC1=S (centres undefined)	.	45.8*	-0.4	57.2*
COC(=O)c1ccc2c(=O)[nH]c(CCl)nc2c1	2.6	-3.7	-4.6	-0.9
CCOC(=O)CNC(=O)CSc1nnc(C)c(=O)[nH]1	0.3	1.3	2.1	-2.1
O=C(NC1CCCCC1)C(c1ccncc1)n1c(=O)c(-c2ccccc2)nc2ccccc21 (centres undefined)	1.8	.	-0.2	.
Oc1ccc(N=C/C=C/c2cccc(Br)c2)cc1-c1nc2ccccc2s1	.	40.7*	19.1	28.8
Cc1cc(C)cc(N(CC(=O)NC2CCC(C)CC2)S(=O)(=O)c2ccc(Br)s2)c1 (centres undefined)	1.3	.	.	.
COC(=O)CN1C(=O)S/C(=C/c2ccc(N3CCCCC3)o2)C1=O	8.8	6.4	27.3*	-26.9
CC(C)NC(=O)N[C@H]1C[C@@H]2O[C@H](CO)CC[C@@H]2O[C@@H]1CCc1ccc(-c2ccccc2F)cc1	3.0	.	.	.
COC(=O)c1cc(NS(=O)(=O)c2ccc(N3CCCCC3)c([N+](=O)[O-])c2)cc(C(=O)OC)c1	69.1*	2.6	2.7	20.7
COc1ccc(-c2cc(-c3ccccc3)c(C#N)c(SCC(=O)Nc3ncc(C)s3)n2)cc1	17.8	29.0	3.7	55.5*
N#Cc1cc(C(=O)c2cc(F)ccc2O)cn(-c2nccs2)c1=O	-66.7	12.7	1.3	48.0*
COC(=O)[C@]12C[C@H](CC(=O)NCc3cccc4ccccc34)C(=O)N(Cc3ccc4c(c3)OCO4)C1=C[C@H](C(C)(C)C)O[C@@H]2C	7.5	.	.	.
O=C(Nc1nc(-c2ccco2)c(-c2ccco2)s1)C1CC(=O)N(c2ccc3c(c2)OCCO3)C1 (centres undefined)	30.4	71.6*	32.6*	31.5
CC(=O)C1=C(O)C(=O)N(c2cc(C(C)(C)C)on2)C1c1ccc(C(C)C)cc1 (centres undefined)	.	17.0	-11.7	9.6
COc1ccc(C(c2nnnn2-c2ccc3c(c2)OCCO3)N2CCN(C/C=C/c3ccccc3)CC2)cc1 (centres undefined)	8.8	5.8	19.2	.
CCOC(=O)/C=C/C(=O)Nc1cc(S(=O)(=O)Nc2ccc(OC)cc2)ccc1N1CCOCC1	3.5	2.2	22.4*	.
COc1cc(C(=O)Nc2scc(-c3ccccc3)c2C(=O)O)cc(OC)c1OC	49.3*	-3.5	-3.5	4.2
CCCCCCCCCCn1c2c(c(=N)c3c1CCC3)CCC2	15.1	11.9	23.0*	12.4
CCOc1ccccc1C(c1c(O)nc(SC)[nH]c1=O)c1c(O)nc(SC)[nH]c1=O	-1.3	-4.0	5.5	-5.2
SMILES	rCAG RNA binder	NadD block	ABHD5 PLIN5 PPI	HCV core dimer
N=C1C(c2nc(-c3cccc([N+](=O)[O-])c3)cs2)=C(O)CN1NC(=O)c1ccco1	21.7	11.7	8.3	4.2
CC1CCN(c2nc(-c3ccco3)c3c(c2C#N)CC(C)(C)OC3)CC1	25.6	9.8	22.8*	30.0
COC(=O)c1sc2ccccc2c1NC(=O)c1ccc(S(=O)(=O)N2CC(C)CC(C)C2)cc1 (centres undefined)	2.3	11.5	-5.1	7.8
COC(=O)c1cc(-c2ccc(C(C)=O)cc2)c(=O)n2c1CCC2	2.5	.	.	.
Cn1c(N)c(C(=O)COC(=O)c2cc(-c3ccccc3)nc3ccccc23)c(=O)n(C)c1=O	.	.	.	10.0
COc1ccc(CNc2nc(NCc3ccc(OC)c(OC)c3)n(C(=O)c3cccs3)n2)cc1OC	4.0	-3.4	22.9*	4.8
CC1=C(C(=O)N2CCCCCC2)CC(CC(=O)NCCCCc2ccccc2)C(=O)N1CCC1=CCCCC1 (centres undefined)	2.2	6.2	7.8	.
Cc1ccc(-c2nc(=S)c3c(n2Cc2ccco2)CC(C)(C)OC3)cc1	.	20.7	54.7*	43.0
